Data reported in ChEMBL document CHEMBL1828602, “CNS and antimalarial activity of synthetic meridianin and psammopemmin analogs” (Bioorg Med Chem, 2011).

Experiments:
[1] = biological target: 5-hydroxytryptamine receptor 5A (Homo sapiens, UniProt P47898); assay: Displacement of [3H]LSD from 5-HT5A receptor after 1.5 hrs by scintillation counting
[2] = biological target: T1, 5-hydroxytryptamine receptor 2C (Homo sapiens, UniProt P28335); assay: Displacement of [3H]mesulergine from 5-HT2C receptor after 1.5 hrs by scintillation counting
T1 sequence (P28335 whole entry): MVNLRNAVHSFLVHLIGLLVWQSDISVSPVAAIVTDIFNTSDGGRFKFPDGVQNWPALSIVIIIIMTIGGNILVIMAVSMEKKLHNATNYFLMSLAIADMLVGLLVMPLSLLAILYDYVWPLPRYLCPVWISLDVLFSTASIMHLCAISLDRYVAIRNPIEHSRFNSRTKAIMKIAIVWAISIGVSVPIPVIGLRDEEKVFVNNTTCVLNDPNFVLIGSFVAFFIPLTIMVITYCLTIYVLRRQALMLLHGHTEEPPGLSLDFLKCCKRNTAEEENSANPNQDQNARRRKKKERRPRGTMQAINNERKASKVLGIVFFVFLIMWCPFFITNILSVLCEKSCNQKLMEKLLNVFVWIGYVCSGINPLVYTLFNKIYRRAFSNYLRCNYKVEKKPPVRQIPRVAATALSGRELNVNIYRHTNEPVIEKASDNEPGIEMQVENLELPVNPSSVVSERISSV

[3] = biological target: T2, 5-hydroxytryptamine receptor 1A (Homo sapiens, UniProt P08908); assay: Displacement of [3H]8-OH-DPAT from 5-HT1A receptor after 1.5 hrs by scintillation counting
T2 sequence (P08908 whole entry): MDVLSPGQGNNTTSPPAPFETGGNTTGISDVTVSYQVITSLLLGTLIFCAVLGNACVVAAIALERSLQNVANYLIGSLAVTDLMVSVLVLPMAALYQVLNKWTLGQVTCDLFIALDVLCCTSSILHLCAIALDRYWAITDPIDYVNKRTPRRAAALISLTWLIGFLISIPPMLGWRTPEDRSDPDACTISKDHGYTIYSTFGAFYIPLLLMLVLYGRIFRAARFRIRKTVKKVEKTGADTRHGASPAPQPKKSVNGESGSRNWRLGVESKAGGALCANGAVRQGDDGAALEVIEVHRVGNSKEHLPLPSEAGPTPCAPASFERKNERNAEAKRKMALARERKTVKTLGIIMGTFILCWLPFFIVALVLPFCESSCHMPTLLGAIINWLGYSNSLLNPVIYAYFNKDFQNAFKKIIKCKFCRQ

A549 = assay: Cytotoxicity against human A549 cells after 72 hrs; format: cell-based
In short: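 A549 cells at 12,000 per well in DMEM F12 (no HEPES or phenol red) with 2% FBS and 1% penicillin–streptomycin, preincubated 24 h at 37 °C, 5% CO2. Compounds then added, 72 h incubation. Viability by MTS-type tetrazolium reagent, 1 h at 37 °C, absorbance at 490 nm. IC50 determined.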

Plasmodium falciparum = assay: Antimalarial activity against transgenic Plasmodium falciparum 3D7 infected in human A positive erythrocytes after 72 hrs by luciferase reporter gene assay; format: functional, organism-based; conditions: 3D7, 72 h
In short: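 Luciferase-expressing P. falciparum 3D7 kept in RPMI 1640 without phenol red, 10% heat-inactivated A+ human plasma, 4% washed A+ erythrocytes, 90% N2/5% O2/5% CO2, 37 °C. Ring-stage cultures (>70% rings) diluted to 0.5% parasitemia, 1.5% hematocrit. Eleven-point duplicate twofold series, final 100 to 0.098 µg/mL. Incubated 72 h, frozen at −20 °C, lysed, luminescence read (5 s integration). IC50 by nonlinear regression.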

[4] = biological target: 5-hydroxytryptamine receptor 1D (Homo sapiens, UniProt P28221); assay: Displacement of [3H]5-carboximidotryptamine from 5-HT1D receptor after 1.5 hrs by scintillation counting
[5] = biological target: 5-hydroxytryptamine receptor 2B (Homo sapiens, UniProt P41595); assay: Displacement of [3H]LSD from 5-HT2B receptor after 1.5 hrs by scintillation counting
[6] = biological target: T3, Muscarinic acetylcholine receptor M5 (Homo sapiens, UniProt P08912); assay: Displacement of [3H]QNB from muscarinic acetylcholine M5 receptor after 1.5 hrs by scintillation counting
T3 sequence (P08912 whole entry): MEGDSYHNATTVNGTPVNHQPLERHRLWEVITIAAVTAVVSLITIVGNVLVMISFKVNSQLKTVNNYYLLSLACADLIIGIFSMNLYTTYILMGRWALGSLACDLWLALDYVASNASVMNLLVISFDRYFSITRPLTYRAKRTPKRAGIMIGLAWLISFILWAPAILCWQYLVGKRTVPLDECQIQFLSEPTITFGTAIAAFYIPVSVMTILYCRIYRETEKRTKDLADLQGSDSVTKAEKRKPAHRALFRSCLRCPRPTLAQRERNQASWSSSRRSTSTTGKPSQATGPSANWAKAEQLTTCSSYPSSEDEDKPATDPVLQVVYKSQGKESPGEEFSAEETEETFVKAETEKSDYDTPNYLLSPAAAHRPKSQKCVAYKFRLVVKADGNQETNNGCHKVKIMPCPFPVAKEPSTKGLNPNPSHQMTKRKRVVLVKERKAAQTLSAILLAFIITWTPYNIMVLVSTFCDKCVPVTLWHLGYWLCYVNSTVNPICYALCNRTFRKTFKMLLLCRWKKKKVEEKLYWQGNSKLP

[7] = biological target: 5-hydroxytryptamine receptor 7 (Homo sapiens, UniProt P34969); assay: Displacement of [3H]LSD from 5-HT7 receptor after 1.5 hrs by scintillation counting
D(1B) dopamine receptor = D(1B) dopamine receptor (Homo sapiens, UniProt P21918); assay: Displacement of [3H][…] from dopamine D5 receptor after 1.5 hrs by scintillation counting
[8] = biological target: Sodium-dependent dopamine transporter (Homo sapiens, UniProt Q01959); assay: Displacement of [3H]WIN35428 from DAT after 1.5 hrs by scintillation counting
[9] = Inhibition of pig brain CK1delta/epsilon assessed as RRKHAAIGSpAYSITA phosphorylation using [33P]gamma-ATP after 30 mins by scintillation counting; design: species or system Sus scrofa
[10] = biological target: Cyclin-dependent kinase 5 (Homo sapiens, UniProt Q00535); assay: Inhibition of CDK5
[11] = biological target: Cyclin-dependent kinase 2/cyclin A (Homo sapiens, UniProt P24941); assay: Inhibition of human recombinant CDK2/cyclin A expressed in insect cells assessed as histone phosphorylation using [33P]gamma-ATP after 30 mins by scintillation counting
[12] = Inhibition of PKG
SH-SY5Y = assay: Cytotoxicity against human SH-SY5Y cells by MTS assay; format: cell-based
HEp-2 = assay: Cytotoxicity against human Hep2 cells; format: cell-based
CDK9/cyclin T1 = CDK9/cyclin T1 (Homo sapiens, UniProt P50750); assay: Inhibition of human recombinant CDK9/cyclin T expressed in insect cells assessed as pRB fragment (773 to 928) phosphorylation using [33P]gamma-ATP after 30 mins by scintillation counting
HT-29 = assay: Cytotoxicity against human HT-29 cells; format: cell-based
[13] = Cytotoxicity against mouse LMM3 cells; format: cell-based
[14] = Inhibition of PKA

Sodium-dependent dopamine transporter, sequence (Q01959 whole entry): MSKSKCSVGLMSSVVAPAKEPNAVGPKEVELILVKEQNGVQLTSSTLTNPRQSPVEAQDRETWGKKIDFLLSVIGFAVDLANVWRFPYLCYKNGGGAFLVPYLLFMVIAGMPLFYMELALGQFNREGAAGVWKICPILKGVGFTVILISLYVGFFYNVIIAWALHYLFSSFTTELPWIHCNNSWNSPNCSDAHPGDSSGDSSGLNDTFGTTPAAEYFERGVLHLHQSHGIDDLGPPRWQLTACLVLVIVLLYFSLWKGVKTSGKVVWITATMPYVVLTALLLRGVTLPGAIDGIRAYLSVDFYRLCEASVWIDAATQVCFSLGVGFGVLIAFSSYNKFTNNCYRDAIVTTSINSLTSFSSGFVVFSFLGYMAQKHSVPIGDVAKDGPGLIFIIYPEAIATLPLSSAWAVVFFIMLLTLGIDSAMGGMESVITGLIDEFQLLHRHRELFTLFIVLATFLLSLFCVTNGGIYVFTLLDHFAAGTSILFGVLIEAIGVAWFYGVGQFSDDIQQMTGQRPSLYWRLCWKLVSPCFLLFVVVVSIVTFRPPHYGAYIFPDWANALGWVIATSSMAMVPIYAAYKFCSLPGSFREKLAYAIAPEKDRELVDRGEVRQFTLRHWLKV
5-hydroxytryptamine receptor 1D, sequence (P28221 whole entry): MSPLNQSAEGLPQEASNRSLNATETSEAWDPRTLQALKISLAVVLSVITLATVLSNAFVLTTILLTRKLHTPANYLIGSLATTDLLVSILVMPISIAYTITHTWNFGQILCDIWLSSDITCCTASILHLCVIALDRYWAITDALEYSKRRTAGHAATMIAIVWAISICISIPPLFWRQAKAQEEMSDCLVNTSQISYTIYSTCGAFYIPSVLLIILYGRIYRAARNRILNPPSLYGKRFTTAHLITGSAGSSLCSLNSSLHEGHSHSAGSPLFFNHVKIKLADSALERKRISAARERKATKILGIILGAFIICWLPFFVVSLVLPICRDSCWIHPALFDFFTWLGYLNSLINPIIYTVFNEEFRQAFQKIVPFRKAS
D(1B) dopamine receptor, sequence (P21918 whole entry): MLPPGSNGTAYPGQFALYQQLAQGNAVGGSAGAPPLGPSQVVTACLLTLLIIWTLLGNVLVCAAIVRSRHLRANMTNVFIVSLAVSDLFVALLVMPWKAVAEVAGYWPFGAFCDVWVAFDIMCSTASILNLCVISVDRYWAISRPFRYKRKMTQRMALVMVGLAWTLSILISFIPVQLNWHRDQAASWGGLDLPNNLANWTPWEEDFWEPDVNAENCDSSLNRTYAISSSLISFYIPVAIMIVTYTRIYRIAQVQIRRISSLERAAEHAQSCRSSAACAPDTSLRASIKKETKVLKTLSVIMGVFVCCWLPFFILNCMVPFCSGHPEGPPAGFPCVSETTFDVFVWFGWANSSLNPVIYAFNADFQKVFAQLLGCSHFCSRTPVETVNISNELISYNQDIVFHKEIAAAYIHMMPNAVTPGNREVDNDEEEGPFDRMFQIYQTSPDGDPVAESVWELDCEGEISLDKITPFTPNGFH
5-hydroxytryptamine receptor 5A, sequence (P47898 whole entry): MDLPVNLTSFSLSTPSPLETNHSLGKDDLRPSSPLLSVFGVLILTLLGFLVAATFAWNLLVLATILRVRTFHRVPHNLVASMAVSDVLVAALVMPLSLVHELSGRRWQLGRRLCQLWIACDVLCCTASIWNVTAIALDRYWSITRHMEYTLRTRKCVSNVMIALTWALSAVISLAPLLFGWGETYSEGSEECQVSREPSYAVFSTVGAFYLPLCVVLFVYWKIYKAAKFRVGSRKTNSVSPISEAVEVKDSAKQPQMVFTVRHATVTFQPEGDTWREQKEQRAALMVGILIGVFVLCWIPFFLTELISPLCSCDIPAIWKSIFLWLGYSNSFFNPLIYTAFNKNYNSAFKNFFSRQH
5-hydroxytryptamine receptor 7, sequence (P34969 whole entry): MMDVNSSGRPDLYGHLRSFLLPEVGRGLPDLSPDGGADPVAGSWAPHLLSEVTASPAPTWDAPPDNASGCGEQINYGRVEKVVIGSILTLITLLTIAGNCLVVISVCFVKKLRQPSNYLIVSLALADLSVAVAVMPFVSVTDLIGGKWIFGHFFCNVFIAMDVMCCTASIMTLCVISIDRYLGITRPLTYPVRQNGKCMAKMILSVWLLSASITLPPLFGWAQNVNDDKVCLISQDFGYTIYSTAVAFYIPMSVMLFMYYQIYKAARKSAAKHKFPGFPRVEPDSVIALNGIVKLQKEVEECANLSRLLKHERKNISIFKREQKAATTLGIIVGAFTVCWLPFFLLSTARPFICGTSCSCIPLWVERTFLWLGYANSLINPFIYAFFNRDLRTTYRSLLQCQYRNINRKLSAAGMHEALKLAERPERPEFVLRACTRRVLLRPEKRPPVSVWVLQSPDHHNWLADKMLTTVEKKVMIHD
5-hydroxytryptamine receptor 2B, sequence (P41595 whole entry): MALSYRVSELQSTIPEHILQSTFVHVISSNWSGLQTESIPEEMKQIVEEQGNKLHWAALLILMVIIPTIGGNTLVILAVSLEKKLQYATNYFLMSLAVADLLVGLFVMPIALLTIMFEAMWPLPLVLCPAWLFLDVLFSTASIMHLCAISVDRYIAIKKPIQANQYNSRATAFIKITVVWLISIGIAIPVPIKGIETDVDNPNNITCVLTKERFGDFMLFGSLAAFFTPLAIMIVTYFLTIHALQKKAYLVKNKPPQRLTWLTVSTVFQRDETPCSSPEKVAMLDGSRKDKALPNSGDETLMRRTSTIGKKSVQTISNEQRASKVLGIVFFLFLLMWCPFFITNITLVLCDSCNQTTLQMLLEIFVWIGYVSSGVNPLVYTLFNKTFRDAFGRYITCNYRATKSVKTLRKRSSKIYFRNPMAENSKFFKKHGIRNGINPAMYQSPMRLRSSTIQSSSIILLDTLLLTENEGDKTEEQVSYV
Cyclin-dependent kinase 5, sequence (Q00535 whole entry): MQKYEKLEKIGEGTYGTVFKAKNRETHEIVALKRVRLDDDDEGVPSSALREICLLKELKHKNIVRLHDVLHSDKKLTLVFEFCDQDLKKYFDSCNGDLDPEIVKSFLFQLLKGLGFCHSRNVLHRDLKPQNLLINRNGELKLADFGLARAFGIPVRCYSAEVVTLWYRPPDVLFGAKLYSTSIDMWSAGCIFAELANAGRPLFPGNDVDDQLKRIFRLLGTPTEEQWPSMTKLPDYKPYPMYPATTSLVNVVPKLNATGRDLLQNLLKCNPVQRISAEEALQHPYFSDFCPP
CDK9/cyclin T1, sequence (O60563 whole entry, the tested form may be a part): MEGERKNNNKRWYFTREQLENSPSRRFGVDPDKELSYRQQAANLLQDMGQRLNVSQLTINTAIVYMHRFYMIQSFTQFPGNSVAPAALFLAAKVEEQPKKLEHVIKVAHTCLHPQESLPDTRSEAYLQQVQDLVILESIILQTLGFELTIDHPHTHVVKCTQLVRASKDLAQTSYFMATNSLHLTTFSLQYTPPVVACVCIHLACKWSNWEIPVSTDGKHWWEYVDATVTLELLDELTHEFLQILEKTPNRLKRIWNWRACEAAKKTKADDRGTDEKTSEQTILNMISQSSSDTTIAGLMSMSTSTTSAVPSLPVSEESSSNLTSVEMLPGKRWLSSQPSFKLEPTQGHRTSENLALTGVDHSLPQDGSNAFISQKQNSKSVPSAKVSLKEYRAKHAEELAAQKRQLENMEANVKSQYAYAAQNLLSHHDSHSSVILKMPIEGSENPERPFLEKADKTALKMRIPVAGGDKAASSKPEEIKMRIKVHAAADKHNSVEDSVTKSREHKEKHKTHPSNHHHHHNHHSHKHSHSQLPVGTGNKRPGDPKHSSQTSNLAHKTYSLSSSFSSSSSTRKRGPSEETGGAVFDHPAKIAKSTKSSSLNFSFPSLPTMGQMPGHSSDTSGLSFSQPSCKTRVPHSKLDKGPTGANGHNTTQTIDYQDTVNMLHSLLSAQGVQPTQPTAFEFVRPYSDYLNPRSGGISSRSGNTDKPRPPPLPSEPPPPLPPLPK
CDK9/cyclin T1, sequence (P50750 whole entry, the tested form may be a part): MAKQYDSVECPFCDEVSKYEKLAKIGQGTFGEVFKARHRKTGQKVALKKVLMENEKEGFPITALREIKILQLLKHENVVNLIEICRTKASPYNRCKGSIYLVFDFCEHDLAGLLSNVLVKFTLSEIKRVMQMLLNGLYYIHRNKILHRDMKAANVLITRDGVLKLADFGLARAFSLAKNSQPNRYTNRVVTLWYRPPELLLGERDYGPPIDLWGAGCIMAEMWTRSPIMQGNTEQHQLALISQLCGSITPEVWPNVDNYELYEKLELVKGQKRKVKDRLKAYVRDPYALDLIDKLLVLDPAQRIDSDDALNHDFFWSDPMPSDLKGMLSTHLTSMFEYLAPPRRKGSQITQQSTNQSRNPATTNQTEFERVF

SMILES | Ki [2] | Ki [3] | IC50 (Plasmodium falciparum) | Ki [4] | Ki [5] | IC50 [6] | Ki (D(1B) dopamine receptor) | IC50 [8] | IC50 [1] | IC50 [2] | IC50 [3] | IC50 [5] | Ki [6] | IC50 [7] | IC50 (A549; Homo sapiens, A549, 72 h) | also measured
Nc1nc(Cl)ncc1-c1c[nH]c2cccc(O)c12 |  |  | > 38 µM |  |  |  | > 10 µM | > 10 µM | > 10 µM | > 10 µM | > 10 µM | > 10 µM | 7.04 µM | > 10 µM | > 256 µM | IC50 [4]: > 10 µM
Nc1nc(Br)ncc1-c1c[nH]c2cccc(O)c12 [PSAMMOPEMMIN A] |  |  | > 33 µM | > 10 µM |  | > 10 µM | > 10 µM | > 10 µM | > 10 µM | > 10 µM | > 10 µM | > 10 µM |  | > 10 µM | > 219 µM | 
CC1=C[C@H]2O[C@@H]3C[C@H]4OC(=O)/C=C\C=C\[C@H]([C@@H](C)O)OCC/C(C)=C/C(=O)OC[C@@]2(CC1)[C@]4(C)[C@]31CO1 [RORIDIN E] |  |  |  |  |  |  |  |  |  |  |  |  |  |  |  | IC50 (A549; a549): < 9.7 µM

Further lines, with some results ahead:

Ki [2] | Ki [3] | IC50 (Plasmodium falciparum) | Ki [4] | Ki [5] | IC50 [6] | Ki (D(1B) dopamine receptor) | IC50 [8] | IC50 [1] | IC50 [2] | IC50 [3] | IC50 [5] | Ki [6] | IC50 [7] | SMILES | IC50 (A549; Homo sapiens, A549, 72 h) | also measured
> 10 µM | 1.35 µM | 40 µM | > 10 µM | 0.088 µM | > 10 µM | > 10 µM | > 10 µM |  |  |  |  |  |  | COc1cccc2[nH]cc(-c3ccnc(N)n3)c12 | > 420 µM | Ki [1]: 1.53 µM; Ki [7]: 1.99 µM
> 10 µM | 0.684 µM | 12 µM | > 10 µM | 0.15 µM |  | > 10 µM |  | > 10 µM |  |  |  | > 10 µM | > 10 µM | Nc1nccc(-c2c[nH]c3cccc(O)c23)n1 [MERIDIANIN A] | 15 µM | IC50 [9]: 1.1 µM; IC50 [10]: 3.5 µM; IC50 [11]: 3.1 µM; IC50 [12]: 200 µM; IC50 (SH-SY5Y): > 30 µM; IC50 (HEp-2): > 100 µM; IC50 (CDK9/cyclin T1): 2.4 µM; IC50 (HT-29): > 100 µM; IC50 [13]: > 100 µM; IC50 [14]: 11 µM; Ki [8]: 2.35 µM
 |  | 200 µM |  |  |  |  |  |  |  |  |  |  |  | CCN(CC)c1nccc(-c2c[nH]c3cc(Cl)ccc23)n1 [MERIDOQUIN] | > 333 µM | 
